# Measurements taken from ChEMBL document CHEMBL1128262, “New steroidal antiinflammatory antedrugs: steroidal [16 alpha,17 alpha-d]-3'-carbethoxyisoxazolines” (1995).
# What was measured:
# Rattus norvegicus [1] = test: The body weight change of rats after administration of the compound; assay type: functional
# Method in brief: (§1)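 Male Sprague-Dawley rats given 5-day once-daily topical steroid to right ears in acetone/DMSO, with croton oil to both ears. Afterward, body weight change, thymus weight change and plasma corticosterone (ng/mL) were recorded against controls. Five or six samples per group, mean ± SEM; ANOVA with Bonferroni post hoc test.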
# Rattus norvegicus [2] = test: The plasma corticosterone (ng/ml) concentration was measured in rats after compound administration; assay type: functional, organism-based; method in brief: as §1
# Rattus norvegicus [3] = test: The thymus weight change of rats after administration of the compound; assay type: functional; method in brief: as §1
# Rattus norvegicus [4] = test: The antiinflammatory activity was evaluated as %inhibition of croton oil induced ear edema in the left ear of rat; assay type: functional
# Method in brief: (§2)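 Male Sprague-Dawley rats. Right ears dosed topically (acetone/DMSO vehicle, 25 µL) once daily for 5 days, with 5% croton oil applied 30 min after each dose. Left ears received vehicle plus croton oil to reflect systemic effect. Micrometer ear thickness read 5 h after croton oil. % inhibition computed against controls; ANOVA with Bonferroni test.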
# Rattus norvegicus [5] = test: The antiinflammatory activity was evaluated as %inhibition of croton oil induced ear edema in the right ear of rat; assay type: functional; method in brief: as §2
# Rattus norvegicus [6] = test: The antiinflammatory activity was evaluated as %inhibition of croton oil induced ear edema in the left ear of rat At the dose of 135(nmol/ear); assay type: functional; method in brief: as §2
# Rattus norvegicus [7] = test: The antiinflammatory activity was evaluated as %inhibition of croton oil induced ear edema in the right ear of rat At the dose of 135(nmol/ear); assay type: functional; method in brief: as §2
# Rattus norvegicus [8] = test: The antiinflammatory activity was evaluated as %inhibition of croton oil induced ear edema in the left ear of rat at the dose of 101(nmol/ear); assay type: functional; method in brief: as §2
# Rattus norvegicus [9] = test: The antiinflammatory activity was evaluated as %inhibition of croton oil induced ear edema in the right ear of rat at the dose of 101(nmol/ear); assay type: functional; method in brief: as §2
# Rattus norvegicus [10] = test: The %inhibition of compound for croton oil -induced ear edema was measured in rats at 0.1 mg/ear; assay type: functional
# Method in brief: (§3)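 Male Sprague-Dawley rats; initial ear thickness measured with spring-loaded micrometer. Single topical dose of steroid in 25 µL acetone/DMSO applied to ear surfaces, then 5% croton oil 30 min later. Ear thickness remeasured 5 h later at peak inflammation. % inhibition computed against vehicle-treated controls; five animals per group.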
# Rattus norvegicus [11] = test: The %inhibition of compound for croton oil -induced ear edema was measured in rats at 0.03 mg/ear; assay type: functional; method in brief: as §3
# Rattus norvegicus [12] = test: The %inhibition of compound for croton oil -induced ear edema was measured in rats at 0.01 mg/ear; assay type: functional; method in brief: as §3
SMILES,Body weight change (Rattus norvegicus [1]) [g],Plasma corticosterone (Rattus norvegicus [2]) [ng/mL],Thymus weight (Rattus norvegicus [3]) [mg],Inhibition (Rattus norvegicus [4]) [%],Inhibition (Rattus norvegicus [5]) [%],Inhibition (Rattus norvegicus [6]) [%],Inhibition (Rattus norvegicus [7]) [%],Inhibition (Rattus norvegicus [8]) [%],Inhibition (Rattus norvegicus [9]) [%],Inhibition (Rattus norvegicus [10]) [%],Inhibition (Rattus norvegicus [11]) [%],Inhibition (Rattus norvegicus [12]) [%]
C[C@]12C=CC(=O)C=C1CC[C@@H]1[C@@H]2[C@@H](O)C[C@@]2(C)[C@H]1CC[C@]2(O)C(=O)CO [PREDNISOLONE],22.8,31.8,369,49.6,66.7,–,–,–,–,–,–,–
CCOC(=O)C1=NO[C@]2(C(=O)CO)[C@H]1CC1C3CCC4=CC(=O)C=C[C@]4(C)[C@@]3(F)[C@@H](O)C[C@@]12C (stereo partly specified),36,48.6,562,–,–,24.4,56.9,–,–,–,–,–
CCOC(=O)C1=NO[C@]2(C(=O)COC(C)=O)[C@H]1CC1C3CCC4=CC(=O)C=C[C@]4(C)[C@@]3(F)[C@@H](O)C[C@@]12C (stereo partly specified),38,134,625,–,–,–,–,8.9,51.2,–,–,–
CCOC(=O)C1=NO[C@]2(C(=O)COC(C)=O)[C@H]1CC1C3CCC4=CC(=O)C=C[C@]4(C)[C@H]3[C@@H](O)C[C@@]12C (stereo partly specified),–,–,–,–,–,–,–,–,–,35.7,21.4,14.9
CCOC(=O)C1=NO[C@]2(C(=O)CO)[C@H]1CC1C3CCC4=CC(=O)C=C[C@]4(C)[C@H]3[C@@H](O)C[C@@]12C (stereo partly specified),–,–,–,–,–,–,–,–,–,44,44,31.3
